Rows were chosen to be rich in hits. Some 2.1% of all compounds tested hit in one or more screens of this group.
UCH37 DUB inh = inhibitors of human UCH37 deubiquitinase, primary screen, biochemical, Ub-AMC cleavage, fluorescence; Ubiquitin carboxyl-terminal hydrolase isozyme L5 (Homo sapiens), Q9Y5K5; purified proteasome/UCH37; inhibition, % (test concentration not listed); 0.33% of 330,000 active; AID 588478, 2011;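 active means mean inhibition over replicate wells above about 20%, limit read from the data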
Target sequence (Q9Y5K5 whole entry, looked up): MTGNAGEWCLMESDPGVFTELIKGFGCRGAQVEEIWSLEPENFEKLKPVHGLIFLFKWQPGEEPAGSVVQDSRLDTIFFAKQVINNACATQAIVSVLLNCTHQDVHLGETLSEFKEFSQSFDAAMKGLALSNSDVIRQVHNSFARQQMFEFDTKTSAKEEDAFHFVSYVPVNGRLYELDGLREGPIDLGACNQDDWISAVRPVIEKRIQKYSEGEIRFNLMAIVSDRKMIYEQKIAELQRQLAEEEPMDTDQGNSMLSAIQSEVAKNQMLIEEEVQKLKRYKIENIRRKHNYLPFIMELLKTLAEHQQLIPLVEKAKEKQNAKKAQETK
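System: Proteasome-associated human UCH37 deubiquitinase; Input: 0.15 nM proteasome in added enzyme buffer; Also added: Ub-AMC substrate from 1 µM stock; Incubation: 30 min compound-proteasome preincubation then 25 min substrate reaction, room temperature; Detection: fluorescence, ex 355 nm, em 460 nm; Read-out: % inhibition of Ub-AMC cleavage fluorescence; Benchmarks: no-proteasome and no-compound wells.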
RTF Ca sens act = cardiac RTF calcium sensitivity activators, primary screen, biochemical, IANBD-TnC fluorescence, EC20 calcium; Troponin I, cardiac muscle (Homo sapiens) + Troponin T, cardiac muscle (Homo sapiens) + …; IANBD-labeled TnC RTF fluorescence at EC20 calcium; 0% EC20 calcium, 100% full calcium; activation, % at 7.2 µM; 0.24% of 340,000 active; AID 493008, 2010;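 active means activation above the mean over all tested compounds plus 3 SD, cut at about 30% in these data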;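 further: rise in fluorescence read as greater calcium sensitivity of cardiac thin filaments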
RTF Ca sens inh = cardiac RTF calcium sensitivity inhibitors, primary screen, biochemical, IANBD-TnC fluorescence, EC70 calcium. AID 493244, 2011. Troponin I, cardiac muscle (Homo sapiens) + Troponin T, cardiac muscle (Homo sapiens) + …. inhibition, % at 7.15 µM. IANBD-labeled cardiac RTF, Ca2+ fluorescence. 0.12% of 340,000 active;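 active means inhibition above the mean inhibition of all tested compounds plus 3 SD, cut at about 17% in these data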;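 further: assay run at fixed EC70 calcium of 1.6 mM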
Efflux pump inh = inhibitors of Candida efflux pumps in yeast, primary screen, S. cerevisiae, Nile Red, multiplex. 0.44% of 330,000 active. S. cerevisiae Candida pump triplex. AID 485275, 2010. inhibition, % at 10 µM;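 active means plate passing quality check with inhibition over a set limit, or well fluorescence over plate mean plus 4 SD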;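 further: Nile Red retained in pooled yeast measured as flow cytometry median fluorescence; higher means more Nile Red kept so more efflux inhibition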
SUMO Mot1 rescue = yeast Mot1-301 growth rescue at high temperature, primary screen, SUMOylation pathway inhibitor project, S. cerevisiae, ATP luminescence, 38.5C; S. cerevisiae Mot1-301 growth rescue; percent above DMSO median, 100 means doubled; growth rescue, % at 18.8 µM; 1% of 320,000 active;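 active means every valid replicate shows activation above 250% relative to neutral control wells; inactive means the rest, any valid replicate at or below 250%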
ARNT TACC3 PPI = disruptors of ARNT/TACC3 protein interaction, primary screen, biochemical, AlphaScreen, single concentration. AlphaScreen His-ARNT PAS-B/GST-TACC3 binding, luminescence; TACC3 fragment carries E629A point mutation. inhibition, % at 9.99 µM. 0.66% of 390,000 active;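 active means mean inhibition of replicates at least 50% and at least half of replicates each reaching 50%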
UCH37 confirm = retest of human UCH37 deubiquitinase inhibitors, confirmation, biochemical, Ub-AMC cleavage rate, fluorescence. shares compounds with UCH37 DUB inh. Proteasome-bound UCH37. inhibition, % at 20 µM. 27% of 480 active. AID 624100, 2012;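 active means average inhibition over replicates above about 50%, so the earlier screening hit is confirmed, limit read from the data; inactive means the rest, counted as false positives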;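 further: based on cleavage rate fitted by regression over a 30 min kinetic read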
Numbers stand for hits.

Screening COc1ccc(N2C(=O)[C@@H]3[C@H](C2=O)[C@H]2c4ccccc4C=CN2[C@@H]3C(C)=O)cc1 returned UCH37 DUB inh 37, RTF Ca sens act inactive, RTF Ca sens inh inactive, Efflux pump inh inactive, SUMO Mot1 rescue inactive, ARNT TACC3 PPI inactive and UCH37 confirm inactive.
For O=C(NN=C/C=C/c1ccc2c(c1)OCO2)C1COc2ccccc2O1 (centres undefined) the results were UCH37 DUB inh inactive.
O=C1C=C(Nc2ccc(F)cc2)c2ccccc2C1=O was read as UCH37 DUB inh 57, RTF Ca sens act inactive, RTF Ca sens inh inactive, Efflux pump inh inactive, SUMO Mot1 rescue inactive, ARNT TACC3 PPI inactive and UCH37 confirm inactive.
`O=C(NN=Cc1ccc(F)cc1)c1ccccc1` gave UCH37 DUB inh inactive.
For CCOC(=O)/C=C(\C)Sc1cc(O)c2ccccc2c1O the results were UCH37 DUB inh 81, RTF Ca sens act inactive, RTF Ca sens inh inactive, ARNT TACC3 PPI 77 and UCH37 confirm 82.
`O=C(O)CC1S/C(=N/N=CC2CC=CCC2)NC1=O` (centres undefined) gave UCH37 DUB inh inactive.
For Cc1cc(C(F)(F)F)nn1CC(=O)N(C)c1ccccc1 the results were UCH37 DUB inh inactive, RTF Ca sens act inactive, RTF Ca sens inh inactive, Efflux pump inh inactive, SUMO Mot1 rescue inactive and ARNT TACC3 PPI inactive.
For CCOc1ccc(C=c2sc3nc(-c4ccco4)nn3c2=O)cc1OCC the results were UCH37 DUB inh inactive.
Screening Cc1cc(NC(=O)Nc2ccccc2F)ccc1Br returned UCH37 DUB inh 38, RTF Ca sens act inactive, RTF Ca sens inh inactive, Efflux pump inh inactive, SUMO Mot1 rescue inactive and UCH37 confirm inactive.
`COc1ccc(/C=C2\CCC/C(=C\C=NN(C)C)C2=O)cc1` gave UCH37 DUB inh inactive.
`CN(C)/C=C1/NC(=S)NC1=O` gave UCH37 DUB inh 27, RTF Ca sens act inactive, RTF Ca sens inh inactive, Efflux pump inh inactive, SUMO Mot1 rescue inactive, ARNT TACC3 PPI inactive and UCH37 confirm inactive.
For CCN1CCN(CC(=O)NN=Cc2ccc(F)cc2F)CC1 the results were UCH37 DUB inh inactive.
For COCCCNC(=S)NN=Cc1ccc2ccccc2c1 the results were UCH37 DUB inh inactive.
`O=C(CNC(=O)C1COc2ccccc2O1)NN=Cc1ccc(Cl)cc1` (centres undefined) gave UCH37 DUB inh inactive.
`COc1ccc(C(C)=NNc2ccc(C(=O)O)cc2)c(OC)c1` gave UCH37 DUB inh inactive.
Screening Cc1ccc(C=NNC(=O)c2nnn(-c3nonc3N)c2CN(C)C)o1 returned UCH37 DUB inh inactive.
Screening CNC1=C(N(C(C)=O)c2ccc(Br)cc2)C(=O)c2ccccc2C1=O returned UCH37 DUB inh 51, RTF Ca sens act inactive, RTF Ca sens inh inactive, Efflux pump inh inactive, SUMO Mot1 rescue inactive, ARNT TACC3 PPI 46 and UCH37 confirm 74.
For O=C(O)c1ccc(S(=O)(=O)/N=C2\C=C(Nc3ccccc3F)C(=O)c3ccccc32)cc1 the results were UCH37 DUB inh 93, RTF Ca sens act inactive, RTF Ca sens inh inactive, Efflux pump inh inactive, SUMO Mot1 rescue inactive and UCH37 confirm 99.
Cc1ccccc1C=Nn1c(-c2ccccn2)n[nH]c1=S was read as UCH37 DUB inh inactive.
O=C(O)c1ccc(NC2=CC(=NS(=O)(=O)c3ccccc3)c3ccccc3C2=O)cc1 was read as UCH37 DUB inh 95 and UCH37 confirm 98.
O=C(NCc1ccccn1)c1ccc(C=NO)nc1 was read as UCH37 DUB inh inactive.
`O=C(Nc1ccc2c(c1)OCO2)c1cnn2c(C(F)(F)F)cc(-c3ccco3)nc12` gave UCH37 DUB inh inactive, RTF Ca sens act inactive, RTF Ca sens inh inactive, Efflux pump inh inactive, SUMO Mot1 rescue inactive and ARNT TACC3 PPI inactive.
For COc1ccc(S(=O)(=O)N2CCOCC2)cc1NC(=O)COC(=O)c1ccc([N+](=O)[O-])s1 the results were UCH37 DUB inh 62, RTF Ca sens act inactive, RTF Ca sens inh inactive, Efflux pump inh inactive, SUMO Mot1 rescue inactive, ARNT TACC3 PPI 30 and UCH37 confirm inactive.
Screening CN1CCN(C=Nc2sc3c(c2C#N)CCCCC3)CC1 returned UCH37 DUB inh inactive.
Screening CCOC(=O)Cc1csc(NN=Cc2ccccc2OC)n1 returned UCH37 DUB inh inactive.
`O=C(CCN1C(=O)/C(=C/c2cccs2)SC1=S)Nc1ccc(C(=O)O)c(O)c1` gave UCH37 DUB inh 26, RTF Ca sens act inactive, RTF Ca sens inh inactive, Efflux pump inh inactive, SUMO Mot1 rescue inactive, ARNT TACC3 PPI inactive and UCH37 confirm inactive.
CCNC(=S)NN=C(C)c1ccc(Cl)s1 was read as UCH37 DUB inh inactive.
COc1cc(Cl)c(NC2=CC(=O)C(=O)c3ccccc32)c(OC)c1 was read as UCH37 DUB inh 54, RTF Ca sens act inactive, RTF Ca sens inh inactive, Efflux pump inh inactive, SUMO Mot1 rescue inactive, ARNT TACC3 PPI inactive and UCH37 confirm inactive.
Screening O=C(O)c1cc(-c2ccc(/C=C3/SC(=S)N(Cc4ccccc4)C3=O)o2)ccc1Cl returned UCH37 DUB inh 45, RTF Ca sens act inactive, RTF Ca sens inh inactive, ARNT TACC3 PPI inactive and UCH37 confirm 60.
`COc1cc(C2C(C(=O)c3ccc(C)o3)=C(O)C(=O)N2c2cc(C)on2)ccc1O` (centres undefined) gave UCH37 DUB inh 46, RTF Ca sens act inactive, RTF Ca sens inh inactive, Efflux pump inh inactive, SUMO Mot1 rescue inactive, ARNT TACC3 PPI inactive and UCH37 confirm inactive.
CCC(=O)N(C1=C(NC)C(=O)c2ccccc2C1=O)C(C)C was read as UCH37 DUB inh 33, RTF Ca sens act inactive, RTF Ca sens inh inactive, Efflux pump inh inactive, SUMO Mot1 rescue inactive, ARNT TACC3 PPI inactive and UCH37 confirm inactive.
